“And” between values parts separate entries of the source, which are not always exact repeats. Identical values can stand only once.

What is called MIC is the least concentration at which growth counts as inhibited. Read a high MIC as a less susceptible organism.

For the test, the system named is Mycobacterium tuberculosis. As to the kind of experiment: Minimum inhibitory concentration against Mycobacterium tuberculosis H37Rv (ATCC 27294) in BACTEC 6A medium. The test is classed as functional. The procedure, abridged:
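M. tuberculosis H37Rv ATCC 27294 tested in the BACTEC 460 radiometric system in BACTEC 6A medium. Percent inhibition = 1 − (growth index of test sample / growth index of control) × 100. MIC taken as the lowest concentration inhibiting 99% of the inoculum.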
For `Sc1nc(-c2cnccn2)no1`, the MIC is 1600 µM and 288 µg/mL.

With `CC(C)(C)C(=O)OCn1c(-c2cnccn2)noc1=O`, the MIC is 200 µM and 56 µg/mL.

Turning to `Oc1nc(-c2cnccn2)no1`, the MIC is 800 µM and 131 µg/mL.

In the case of `O=c1oc(-c2ccncc2)ns1`, the MIC was 50 µM and 9 µg/mL.

For the compound `CC(C)(C)C(=O)OCn1nnnc1-c1cnccn1`, the minimal inhibitory concentration (MIC) was 50 µM and 13 µg/mL.

As for `Oc1nc(-c2cccnc2)no1`, the MIC is > 1600 µM and > 261 µg/mL.

As for `CC(C)(C)C(=O)OCn1c(-c2cccnc2)noc1=O`, the MIC was 100 µM and 28 µg/mL.

As for `Sc1nc(-c2ccncc2)no1`, the MIC is > 1600 µM and > 286 µg/mL.

Take `O=c1oc(-c2cnccn2)ns1`: the MIC is 25 µM and 4.5 µg/mL.

With `O=c1oc(-c2cccnc2)ns1`, the MIC was 25 µM and 4.5 µg/mL.

Take `Oc1nc(-c2ccncc2)no1`: the MIC was > 1600 µM and > 261 µg/mL.

Take `CC(C)(C)C(=O)OCn1c(-c2ccncc2)noc1=O`: the MIC was 50 µM and 14 µg/mL.

For `Sc1nc(-c2cccnc2)no1`, the MIC was > 1600 µM and > 286 µg/mL.

Turning to `CC(C)(C)C(=O)OCSc1nc(-c2ccncc2)no1`, the MIC is 200 µM and 59 µg/mL.

`CC(C)(C)C(=O)OCSc1nc(-c2cnccn2)no1`: the MIC is 400 µM and 118 µg/mL.

With `CC(C)(C)C(=O)OCSc1nc(-c2cccnc2)no1`, the MIC is 200 µM and 59 µg/mL.

With `NNC(=O)c1ccncc1` [ISONIAZID], the MIC was 0.15 µM and 0.018 µg/mL.

In the case of `NC(=O)c1cnccn1` [PYRAZINAMIDE], the MIC is 400 µM and 49 µg/mL.

Values taken from ChEMBL document CHEMBL1134471, “Antimycobacterial activity of substituted isosteres of pyridine- and pyrazinecarboxylic acids. 2” (2001).
